One data set concerns red blood cells of mice. The data set is described as follows: Hemolytic assay. It is filed as cell-based. The following applies: 37 °C, 1 h, testing range up to 250 μg/mL.
For data set [1], the system named is MRSA. It is filed as cell-based, Staphylococcus aureus. The following applies: not told.
The subject of data set [2] is E. coli. The data set is described as follows: Fluorescence microscopy. It is filed as cell-based, Escherichia coli. The following applies: 2 × MIC, 2 h.
The subject of data set [3] is E. coli. In words: Membrane depolarization study, DiSC3. It is filed as cell-based, Escherichia coli. The conditions noted are these: 0.5 ×, 1 ×, 2 × and 4 × MIC.
In data set [4] the test system is E. coli. The data set is described as follows: Inner membrane permeabilization. It is filed as cell-based, Escherichia coli. The conditions noted are these: 2-fold MIC. The method, boiled down: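 Mid-log E. coli was pelleted at 1000g, washed three times and resuspended to 10^6 CFU/mL in 5 mM HEPES/5 mM glucose (1:1). It was mixed with PI from a 10 μM solution. Fluorescence (ex 535, em 617 nm) was read every 2 min for about 8 min. The test compound was then added and reading continued for 12 min. The negative control received water. Three repeats.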

In data set [5] the test system is E. coli. The data set is described as follows: TEM study, E. coli. It is filed as cell-based, Escherichia coli. The conditions noted are these: 12 μg/mL, 2 h. The method, boiled down: (§1)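 Cells were prepared at 10^6 CFU/mL as for MIC testing and treated with the test compound for 2 h at 37 °C; untreated controls ran alongside. Cells were pelleted, washed three times in PBS and resuspended in deionised water. They were dropped on grids, blotted, dried 30 s at 50 °C under vacuum, and imaged by TEM at 60 kV.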

Data set [6] concerns MRSA. In words: TEM study, MRSA. It is filed as cell-based, Staphylococcus aureus. The following applies: 6 μg/mL, 2 h. The essentials:
as §1

Data set [7] concerns MRSA. In words: Time-kill study, MRSA. It is filed as cell-based, Staphylococcus aureus. The following applies: concentrations of 24 and 48 μg/mL. The method, boiled down:
(§2)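 Overnight TSB cultures (37 °C, shaking) were subcultured 6 h to mid-log phase. Suspensions at 10^6 CFU/mL were exposed to the test compound at 37 °C for 10, 30, 60 and 120 min (E. coli 12, 24, 48 μg/mL; MRSA 6, 12, 24, 48 μg/mL). Untreated bacteria served as controls. Samples were diluted (MRSA 10^2-fold, E. coli 10^4-fold) and plated on TSB agar for 20 h at 37 °C. Colonies were counted against time. Three repeats.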

Data set [8] concerns MRSA. The data set is described as follows: Fluorescence microscopy. The conditions noted are these: 2 × MIC, 2 h. It is filed as cell-based, Staphylococcus aureus.
The test system of data set [9] is MRSA. In words: Drug resistance study. The conditions noted are these: 13 passages. It is filed as cell-based, Staphylococcus aureus.
Data set [10] relates to E. coli biofilm formation. In words: Biofilm prevention study. It is filed as cell-based. The conditions noted are these: Escherichia coli, 48 h, read-out: Inhibition of E. coli biofilm formation.
Data set [11] relates to E. coli. In words: Time-kill study, E. coli. It is filed as cell-based, Escherichia coli. The conditions noted are these: concentrations of 24 and 48 μg/mL. The essentials:
as §2

The term inhibition denotes how much of the control response was suppressed.

Molecules are shown by their SMILES.

With `CCCCCC(=O)N[C@@H](CCCCN)CN1CC(=O)N(c2ccc(N3CN(C[C@H](CCCCN)NC(=O)CCCCC)CC3=O)cc2)C1` [Compound 1, N,N'-((2S,2'S)-(1,4-Phenylenebis(4-oxoimidazolidine-3,1-diyl))-bis(6-aminohexane-1,2-diyl))dihexan amide], in the data set on red blood cells of mice, the “Hemolysis (HC50)” value was more than 250 µg/mL. For `CCCCCCCC(=O)N[C@@H](CCCCN)CN1CC(=O)N(c2ccc(N3CN(C[C@H](CCCCN)NC(=O)CCCCCCC)CC3=O)cc2)C1` [Compound 2, N,N'-((2S,2'S)-(1,4-Phenylenebis(4-oxoimidazolidine-3,1-diyl))-bis(6-aminohexane-1,2-diyl))dioctan amide], the “Hemolysis (HC50)” value with red blood cells of mice was more than 250 µg/mL.

With `CCCCCCCCCC(=O)N[C@@H](CCCCN)CN1CC(=O)N(c2ccc(N3CN(C[C@H](CCCCN)NC(=O)CCCCCCCCC)CC3=O)cc2)C1` [Compound 3, N,N'-((2S,2'S)-(1,4-Phenylenebis(4-oxoimidazolidine-3,1-diyl))-bis(6-aminohexane-1,2-diyl))bis(decanamide)], the “Inner membrane permeabilization of MRSA (PI fluorescence)” value in the data set on MRSA [1] is recorded as “permeabilized fast”. The “DAPI/PI staining of E. coli (membrane integrity)” value in the data set with E. coli [2] is “blue and red fluorescence were all observed”. In addition, the “Membrane depolarization, DiSC3(5) fluorescence intensity” value in the data set with E. coli [3] was “increase in a concentration-dependent manner”. The “Inner membrane permeabilization of E. coli (PI fluorescence)” value in the data set with E. coli [4] is given as “permeabilized fast”. Further, in the data set with E. coli [5], the “Cell membrane morphology of E. coli (TEM)” value is “their membrane was all dispersed”. Moreover, the “Cell membrane morphology of MRSA (TEM)” value in the data set on MRSA [6] was “their membrane was all dispersed”. Also, the “Time to thoroughly eliminate MRSA” value with MRSA [7] is not above 60 min. Besides, the “DAPI/PI staining of MRSA (membrane integrity)” value in the data set with MRSA [8] was “blue and red fluorescence were all observed”. Moreover, the “Fold increase in MIC toward MRSA” value in the data set with MRSA [9] is reported as “remained almost unchanged”. The inhibition at 3 µg/mL in [10] is more than 55%. Besides, the “Time required for eradicating E. coli” value with E. coli [11] is on record as 30 min. Also, in the data set on red blood cells of mice, the “Hemolysis (HC50)” value is more than 250 µg/mL. Turning to `CCCCCCCCCCCC(=O)N[C@@H](CCCCN)CN1CC(=O)N(c2ccc(N3CN(C[C@H](CCCCN)NC(=O)CCCCCCCCCCC)CC3=O)cc2)C1` [Compound 4, N,N'-((2S,2'S)-(1,4-Phenylenebis(4-oxoimidazolidine-3,1-diyl))-bis(6-aminohexane-1,2-diyl))didodecanamide], the “Hemolysis (HC50)” value in the data set on red blood cells of mice is more than 250 µg/mL.

As for `CCCCCCCCCCCCCC(=O)N[C@@H](CCCCN)CN1CC(=O)N(c2ccc(N3CN(C[C@H](CCCCN)NC(=O)CCCCCCCCCCCCC)CC3=O)cc2)C1` [Compound 5, N,N'-((2S,2'S)-(1,4-Phenylenebis(4-oxoimidazolidine-3,1-diyl))-bis(6-aminohexane-1,2-diyl))ditetradecanamide], the “Hemolysis (HC50)” value in the data set with red blood cells of mice is more than 250 µg/mL. `CCCCCCCCCCCCCCCC(=O)N[C@@H](CCCCN)CN1CC(=O)N(c2ccc(N3CN(C[C@H](CCCCN)NC(=O)CCCCCCCCCCCCCCC)CC3=O)cc2)C1` [Compound 6, N,N'-((2S,2'S)-(1,4-Phenylenebis(4-oxoimidazolidine-3,1-diyl))-bis(6-aminohexane-1,2-diyl))dipalmitamide]: the “Hemolysis (HC50)” value in the data set with red blood cells of mice is more than 250 µg/mL. For `NCCCC[C@@H](CN1CC(=O)N(c2ccc(N3CN(C[C@H](CCCCN)NC(=O)CC45C[C@H]6C[C@@H](C4)C[C@@H](C5)C6)CC3=O)cc2)C1)NC(=O)CC12C[C@H]3C[C@@H](C1)C[C@@H](C2)C3` [Compound 7, N,N'-((2S,2'S)-(1,4-Phenylenebis(4-oxoimidazolidine-3,1-diyl))-bis(6-aminohexane-1,2-diyl))bis(2-((3S,5S,7S)-adamantan-1-yl)-acetamide)], the “Hemolysis (HC50)” value in the data set with red blood cells of mice is more than 250 µg/mL.

As for `NCCCC[C@@H](CN1CC(=O)N(c2ccc(N3CN(C[C@H](CCCCN)NC(=O)Cc4ccc5ccccc5c4)CC3=O)cc2)C1)NC(=O)Cc1ccc2ccccc2c1` [Compound 8, N,N'-((2S,2'S)-(1,4-Phenylenebis(4-oxoimidazolidine-3,1-diyl))-bis(6-aminohexane-1,2-diyl))bis(2-(naphthalen-2-yl)acetamide)], the “Hemolysis (HC50)” value with red blood cells of mice is more than 250 µg/mL. Regarding `NCCCC(=O)N[C@@H](Cc1ccccc1)CN1CC(=O)N(c2ccc(N3CN(C[C@H](Cc4ccccc4)NC(=O)CCCN)CC3=O)cc2)C1` [Compound 9, N,N'-((2S,2'S)-(1,4-Phenylenebis(4-oxoimidazolidine-3,1-diyl))-bis(3-phenylpropane-1,2-diyl))bis(4-aminobutanamide)], the “Hemolysis (HC50)” value in the data set with red blood cells of mice is more than 250 µg/mL.

Take `CCCCCCCCCC(=O)N[C@@H](Cc1ccccc1)CN1CC(=O)N(c2ccc(N3CN(C[C@H](Cc4ccccc4)NC(=O)CCCCCCCCC)CC3=O)cc2)C1` [Compound 10, N,N'-((2S,2'S)-(1,4-Phenylenebis(4-oxoimidazolidine-3,1-diyl))-bis(3-phenylpropane-1,2-diyl))bis(decanamide)]: in the data set with red blood cells of mice, the “Hemolysis (HC50)” value was more than 250 µg/mL.

Regarding `CCCCCCCCCC(=O)N[C@@H](CCCCN)CNCC(=O)Nc1ccc(NC(=O)CNC[C@H](CCCCN)NC(=O)CCCCCCCCC)cc1` [Compound 11, N,N'-((2S,2'S)-(((1,4-Phenylenebis(azanediyl))bis(2-oxoethane-2,1-diyl))bis(azanediyl))bis(6-aminohexane-1,2-diyl))bis-(decanamide)], the “Hemolysis (HC50)” value in the data set on red blood cells of mice is more than 250 µg/mL. With `CCn1cc(C(=O)O)c(=O)c2cc(F)c(N3CCNCC3)cc21` [norfloxacin, reference compound], the “Fold increase in MIC toward MRSA” value in the data set with MRSA [9] was “more than 22 fold”.
